The results in this text go back to ChEMBL document CHEMBL1134741, “Synthesis and preliminary pharmacological evaluation of coumestans with different patterns of oxygenation” (Bioorg Med Chem Lett, 2001).

The subject of one assay is Bothrops jararacussu. In words: (§1) Concentration required to antagonise the creatine kinase release induced by Bothrops jararacussu venom. In kind it is functional, organism-based.
The species entered for the next assay is Rattus norvegicus. In words: Tested for the inhibitory activity against rat kidney Na+, K+-ATPase. Type of assay: functional. Summed up: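 Na+,K+-ATPase was taken from partially purified rat kidney microsomes. Inhibition was measured by phosphate release (Fiske–Subbarow) using 1.2 mM ATP.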
Assay [1] can be described thus: Tested for antimyotoxic activity of the compound. In kind it is functional.
For assay [2], the target named is GABA-A receptor; anion channel. Nature of the assay: Inhibition of [3H]flunitrazepam binding to rat brain synaptosomes. Type of assay: subcellular. In outline:
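Crude rat brain synaptosomes (200 µg protein; cerebellum and brainstem removed) were incubated with 0.2 nM [3H]-flunitrazepam in buffered Krebs solution for 90 min at 4 °C.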

In another assay the test system is P06732. The assay is described as §1. In kind it is functional.
Chain of P06732 (P06732 whole entry): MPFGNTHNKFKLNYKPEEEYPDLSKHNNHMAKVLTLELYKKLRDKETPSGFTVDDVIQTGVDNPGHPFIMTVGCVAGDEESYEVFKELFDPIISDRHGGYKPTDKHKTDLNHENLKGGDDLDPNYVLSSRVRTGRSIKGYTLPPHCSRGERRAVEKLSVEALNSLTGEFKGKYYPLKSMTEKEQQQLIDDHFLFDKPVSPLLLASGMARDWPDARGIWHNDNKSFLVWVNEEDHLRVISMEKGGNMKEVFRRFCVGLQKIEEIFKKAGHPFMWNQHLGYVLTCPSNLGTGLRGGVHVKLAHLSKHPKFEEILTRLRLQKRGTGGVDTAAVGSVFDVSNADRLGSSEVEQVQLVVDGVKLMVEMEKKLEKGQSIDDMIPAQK
The target of assay [3] is T1, Polyunsaturated fatty acid 5-lipoxygenase (Homo sapiens, UniProt P09917).
T1 sequence (P09917 whole entry): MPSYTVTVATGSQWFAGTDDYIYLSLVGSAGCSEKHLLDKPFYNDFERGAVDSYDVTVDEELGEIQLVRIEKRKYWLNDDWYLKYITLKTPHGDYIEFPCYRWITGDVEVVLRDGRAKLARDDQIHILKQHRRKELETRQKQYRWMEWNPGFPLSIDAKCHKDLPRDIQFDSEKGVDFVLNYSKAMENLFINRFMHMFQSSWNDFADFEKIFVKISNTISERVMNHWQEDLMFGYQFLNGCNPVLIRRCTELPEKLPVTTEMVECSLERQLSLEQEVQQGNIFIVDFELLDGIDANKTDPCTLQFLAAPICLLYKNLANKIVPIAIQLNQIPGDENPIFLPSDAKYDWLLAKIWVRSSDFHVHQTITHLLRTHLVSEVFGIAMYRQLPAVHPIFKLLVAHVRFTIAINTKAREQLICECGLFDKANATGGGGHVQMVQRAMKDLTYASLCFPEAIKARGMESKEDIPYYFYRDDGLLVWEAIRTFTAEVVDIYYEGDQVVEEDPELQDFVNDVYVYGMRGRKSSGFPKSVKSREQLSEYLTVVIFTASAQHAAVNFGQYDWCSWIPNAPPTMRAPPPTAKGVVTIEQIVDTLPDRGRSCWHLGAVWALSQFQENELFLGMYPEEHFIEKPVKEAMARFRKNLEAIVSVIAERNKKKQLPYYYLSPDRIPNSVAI
In words: Tested for the inhibitory activity against 5-lipoxygenase.

A value given as a limit tells only on which side of the number the result lay.

The term IC50 denotes the midpoint of a concentration-inhibition curve. Lower therefore signals greater potency in that assay. `COc1cc2oc(=O)c3c4cc(O)c(O)cc4oc3c2cc1O` displayed a Concentration with Bothrops jararacussu of 30 µM. Moreover, the results for the IC50 (in the assay filed under Rattus norvegicus; in assay [1]; in assay [2]) were 500 nM, 1000 nM and more than 100000 nM, respectively. In turn, `O=c1oc2cc(O)ccc2c2oc3cc4c(cc3c12)OCO4` had a Concentration in the assay with P06732 of 30 µM.

Take `COc1cc2oc3c4ccc(O)cc4oc(=O)c3c2cc1O`: the Concentration with P06732 is 30 µM. Still for that read-out and setting: for `COc1cc2oc(=O)c3c4cc(OC)c(O)cc4oc3c2cc1O` the value was 30 µM. In the case of `COc1cc(O)c2c(c1)oc(=O)c1c3cc(O)c(O)cc3oc21` [WEDELOLACTONE], the IC50 in assay [3] worked out at 2500 nM; in the assay filed under Rattus norvegicus, 700 nM; in assay [2], 2000 nM. `O=c1oc2cc(O)ccc2c2oc3cc(O)c(O)cc3c12`: the Concentration in the assay with P06732 worked out at 30 µM.
